Assay outcomes (PubChem)
Lipid droplet: hepatic lipid droplet formation modulation | AID 1656 | inhibition, % at 6.5 µM | AML12 mouse hepatocytes, oleate lipid droplets, BODIPY imaging | actives 0.4% (n = 240,000);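 active = lipid droplet intensity inhibited by at least 50%, with more than 500 cells counted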
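Material: mouse AML12 hepatocyte cell line, fixed after treatment; Timing: compound with oleate, overnight; Technique: high-content imaging of BODIPY-stained droplets and DAPI nuclei; Probe or stimulus: oleate, 100 µM final; Dosing: compound at 6.5 µM only.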
UPR XBP1 act: adaptive UPR (XBP1) activation. CHO-XBP1 luciferase reporter, IRE1-XBP1 UPR activation, luminescence; percent of tunicamycin response, DMSO as zero. activation, % at 20 µM. actives 0.33% (n = 330,000);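 active = versus positive control, 20 µM dose yields 30% or more activation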
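Assay system: CHO-XBP1 luciferase reporter cells; Schedule: 6 h treatment, 37 °C; Detection: glow luminescence from Steady-Glo reagent; Benchmarks: high control tunicamycin 10 µg/mL final, low control DMSO vehicle only.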
TMEM16A act: activates or potentiates the mouse TMEM16A chloride channel | B-score at 10 µM | actives 0.3% (n = 340,000) | HEK293 TMEM16A/YFP-H148Q/I152L, iodide quench fluorescence; stronger effect = lower value | Q8BHY3;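 active = fluorescence-ratio B-score plate-corrected deviation score at least 3 library SD below zero, with starting fluorescence score within 5 deviations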;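 note: channel opened by trigger with iodide after compound preincubation; score built on the fluorescence ratio of max minus min over baseline; more negative score means more quench and so TMEM16A activation or potentiation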
Target sequence (Q8BHY3 whole entry, looked up): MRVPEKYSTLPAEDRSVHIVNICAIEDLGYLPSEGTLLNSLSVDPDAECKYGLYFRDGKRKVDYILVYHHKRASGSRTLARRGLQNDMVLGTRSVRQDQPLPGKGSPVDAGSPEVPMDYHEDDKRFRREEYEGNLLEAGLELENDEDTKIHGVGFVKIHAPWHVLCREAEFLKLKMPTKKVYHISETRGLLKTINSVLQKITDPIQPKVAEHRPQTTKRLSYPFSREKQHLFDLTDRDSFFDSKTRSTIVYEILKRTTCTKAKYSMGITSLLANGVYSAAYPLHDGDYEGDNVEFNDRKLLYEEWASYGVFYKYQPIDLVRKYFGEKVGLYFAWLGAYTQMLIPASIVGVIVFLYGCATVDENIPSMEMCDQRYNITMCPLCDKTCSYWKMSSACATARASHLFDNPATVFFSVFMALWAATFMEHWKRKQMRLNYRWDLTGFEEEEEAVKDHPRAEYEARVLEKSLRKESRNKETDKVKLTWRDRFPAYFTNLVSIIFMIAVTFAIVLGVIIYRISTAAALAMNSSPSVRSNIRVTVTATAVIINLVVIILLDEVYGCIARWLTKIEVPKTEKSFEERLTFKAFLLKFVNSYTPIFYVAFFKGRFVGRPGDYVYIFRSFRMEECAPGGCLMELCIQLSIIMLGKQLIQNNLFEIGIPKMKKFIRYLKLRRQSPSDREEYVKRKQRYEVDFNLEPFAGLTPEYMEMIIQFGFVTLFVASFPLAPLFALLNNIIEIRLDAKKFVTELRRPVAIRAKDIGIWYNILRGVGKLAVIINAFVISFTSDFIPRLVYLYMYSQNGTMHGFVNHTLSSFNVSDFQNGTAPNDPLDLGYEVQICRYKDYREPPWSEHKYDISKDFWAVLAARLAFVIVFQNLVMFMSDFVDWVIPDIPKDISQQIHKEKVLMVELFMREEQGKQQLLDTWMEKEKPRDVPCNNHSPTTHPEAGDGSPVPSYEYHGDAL
CHOP inhibitor: inhibitors of CHOP induction in ER stress response; CHO-K1 CHOP-promoter luciferase, tunicamycin-induced, 15-18 h; inhibition, % at 10 µM; actives 3.8% (n = 220,000); AID 2732;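 active = compounds that reduced the stress-induced luciferase reporter signal by more than about 70% of percent inhibition, limit read from the data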
UPR CHOP act: apoptotic UPR (CHOP) activation. CHO-CHOP luciferase reporter, luminescence; percent of tunicamycin response over DMSO baseline. activation, % at 10 µM. AID 449763. actives 0.34% (n = 330,000);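 active = at 10 µM dose, activation of 40% or more, normalized to positive control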
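Assay system: CHO-CHOP cells, stable luciferase reporter of PERK-eIF2a-CHOP signalling / Buffer or medium: F12 plus 10% serum / Compound dosing: one dose, 10 µM in 0.5% DMSO / Times: 6 h compound treatment, 37 °C / Technique: luciferase luminescence / Read-out: % reporter activation, DMSO baseline versus tunicamycin full activation / Benchmarks: tunicamycin and DMSO controls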
ANO1 block: mouse TMEM16A channel inhibition, primary screen. Q8BHY3. HEK293 TMEM16A/YFP iodide influx fluorescence, ionomycin. normalized B-score (activity score, 25-100; higher = stronger inhibition) at 10 µM. actives 1.2% (n = 310,000). AID 588511;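 active = ratio plate-corrected score three or more library SD toward inhibition, starting fluorescence score within five deviations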;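 note: score derived from kinetic fluorescence span divided by baseline fluorescence per well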
Hits are given with their value. An excerpt weighted towards active compounds, which were near 4.2% of everything screened.

How did C=CCOC(=O)N1CCN(c2cccc(C(F)(F)F)c2)CC1 do in these assays?
UPR XBP1 act: inactive; TMEM16A act: inactive; CHOP inhibitor: 81; UPR CHOP act: inactive; ANO1 block: inactive

Results for O=C(O)Cc1coc2ccc3ccccc3c12 ?
Lipid droplet: inactive; UPR XBP1 act: inactive; TMEM16A act: inactive; CHOP inhibitor: inactive; UPR CHOP act: inactive; ANO1 block: inactive

What do the screens show for `O=C(COC(=O)/C=C/c1ccc(Cl)cc1)NCCC1=CCCCC1`?
Lipid droplet: inactive; UPR XBP1 act: inactive; TMEM16A act: inactive; CHOP inhibitor: 78; UPR CHOP act: inactive; ANO1 block: inactive

Results for CCCCCCCn1c2c(c(=N)c3ccccc31)CCC2 ?
Lipid droplet: inactive; UPR XBP1 act: inactive; TMEM16A act: -5.1; CHOP inhibitor: inactive; UPR CHOP act: inactive; ANO1 block: 100

How did Cc1nnc(NC(=O)c2ccccc2Oc2ccccc2)s1 do in these assays?
Lipid droplet: inactive; UPR XBP1 act: inactive; TMEM16A act: inactive; CHOP inhibitor: inactive; UPR CHOP act: inactive; ANO1 block: inactive

Results for COc1ccc(-c2cc(C(F)(F)F)nc(NCc3ccco3)n2)cc1OC ?
UPR XBP1 act: inactive; TMEM16A act: inactive; CHOP inhibitor: 75.1; UPR CHOP act: inactive; ANO1 block: inactive

What do the screens show for `Cc1ccc(Nc2nc(Cl)nc(NC(C)(C)C)n2)cc1`?
Lipid droplet: inactive; UPR XBP1 act: inactive; TMEM16A act: inactive; UPR CHOP act: inactive; ANO1 block: inactive

What do the screens show for `CCN=c1scc(C)n1/N=C/c1cc(Br)c(O)c(Br)c1`?
Lipid droplet: inactive; UPR XBP1 act: inactive; TMEM16A act: inactive; CHOP inhibitor: inactive; UPR CHOP act: inactive; ANO1 block: inactive

What do the screens show for `CCc1nnc(NS(=O)(=O)c2ccc(NCc3cc(Br)ccc3O)cc2)s1`?
Lipid droplet: inactive; UPR XBP1 act: inactive; TMEM16A act: inactive; UPR CHOP act: inactive; ANO1 block: inactive

Results for Cc1c(C(C)(C)C)sc(=NC(=O)c2ccccc2O)n1C ?
Lipid droplet: inactive; UPR XBP1 act: inactive; TMEM16A act: inactive; UPR CHOP act: inactive; ANO1 block: inactive

How did NS(=O)(=O)c1ccc(CCNC(=O)CNC(=O)COc2ccccc2)cc1 do in these assays?
UPR XBP1 act: inactive; TMEM16A act: -4.7; UPR CHOP act: inactive; ANO1 block: inactive

What do the screens show for `Cc1ccc(S(=O)(=O)N2CCN(C(=O)CSc3nc(N)cc(=O)[nH]3)CC2)c(C)c1`?
Lipid droplet: inactive; UPR XBP1 act: inactive; TMEM16A act: inactive; CHOP inhibitor: inactive; UPR CHOP act: inactive; ANO1 block: inactive

What do the screens show for `CC(C)(C)NC(=O)NC(=O)COC(=O)c1ccc(OC(F)F)cc1`?
Lipid droplet: inactive; UPR XBP1 act: inactive; TMEM16A act: inactive; CHOP inhibitor: inactive; UPR CHOP act: inactive; ANO1 block: inactive

How did FC(F)(F)c1cc(-c2ccccc2)nc(N2CCOCC2)n1 do in these assays?
UPR XBP1 act: inactive; TMEM16A act: inactive; CHOP inhibitor: 90; UPR CHOP act: inactive; ANO1 block: inactive

What do the screens show for `Nc1ncc2c(n1)-c1ccoc1CC2`?
Lipid droplet: inactive; UPR XBP1 act: inactive; TMEM16A act: inactive; UPR CHOP act: inactive; ANO1 block: inactive

What do the screens show for `Cc1onc(-c2c(F)cccc2Cl)c1C(=O)N=C(N)N1CCCC1`?
Lipid droplet: inactive; UPR XBP1 act: inactive; TMEM16A act: inactive; CHOP inhibitor: inactive; UPR CHOP act: inactive; ANO1 block: inactive

How did O=C(CCc1nc(-c2ccccc2)no1)NCc1ccccc1CN1CCOCC1 do in these assays?
UPR XBP1 act: inactive; TMEM16A act: inactive; UPR CHOP act: inactive

Results for Cc1ccccc1Nc1nc(Nc2ccccc2C)nc(SC2=NCCS2)n1 ?
Lipid droplet: inactive; UPR XBP1 act: inactive; TMEM16A act: inactive; CHOP inhibitor: inactive; UPR CHOP act: inactive; ANO1 block: 25

What do the screens show for `CCOc1ccc(Br)cc1/C(C)=N\NC1=NCCN1`?
Lipid droplet: inactive; UPR XBP1 act: inactive; TMEM16A act: inactive; CHOP inhibitor: inactive; UPR CHOP act: inactive; ANO1 block: 100

What do the screens show for `CCOC(=O)c1ccc(NC(=O)c2nc[nH]c2C(=O)NC2CCN(C(=O)OC(C)(C)C)CC2)cc1`?
Lipid droplet: inactive; UPR XBP1 act: inactive; TMEM16A act: inactive; CHOP inhibitor: 85; UPR CHOP act: inactive; ANO1 block: inactive

How did COc1ccc2nc(NC(=O)CSC(C)C(=O)Nc3cc(C)on3)sc2c1 (centres undefined) do in these assays?
UPR XBP1 act: inactive; TMEM16A act: inactive; UPR CHOP act: inactive; ANO1 block: inactive

How did COc1ccc(/C=C2\SC(=S)N(Cc3cccnc3)C2=O)cc1C do in these assays?
Lipid droplet: inactive; UPR XBP1 act: inactive; TMEM16A act: inactive; CHOP inhibitor: 88; UPR CHOP act: inactive; ANO1 block: inactive

How did CCc1nnc(NC(=O)CSc2nnc(-c3ccccc3O)n2CC)s1 do in these assays?
Lipid droplet: inactive; UPR XBP1 act: inactive; TMEM16A act: inactive; CHOP inhibitor: inactive; UPR CHOP act: inactive; ANO1 block: inactive

What do the screens show for `O=C(Nc1cccc(C(F)(F)F)c1)N1CCC(c2nc(-c3ccc(F)cc3)no2)CC1`?
Lipid droplet: inactive; UPR XBP1 act: inactive; TMEM16A act: inactive; CHOP inhibitor: 90.9; UPR CHOP act: inactive; ANO1 block: 25

Results for Clc1ccc(Cn2ncc3c(NCc4ccccc4)ncnc32)c(Cl)c1 ?
Lipid droplet: inactive; UPR XBP1 act: inactive; CHOP inhibitor: 81; UPR CHOP act: inactive; ANO1 block: inactive

What do the screens show for `CC(=O)Nc1ccc(NC(=O)C(C)OC(=O)c2ccc3c(c2)OCCO3)cc1` (centres undefined)?
Lipid droplet: inactive; UPR XBP1 act: inactive; TMEM16A act: inactive; CHOP inhibitor: inactive; UPR CHOP act: inactive; ANO1 block: inactive

Results for NNC(=O)c1cc2sccc2s1 ?
Lipid droplet: inactive; UPR XBP1 act: inactive; TMEM16A act: inactive; CHOP inhibitor: inactive; UPR CHOP act: inactive; ANO1 block: inactive

What do the screens show for `CCOC(=O)c1c(-c2cccs2)csc1NC(=O)CN1CC(C)OC(C)C1` (centres undefined)?
Lipid droplet: inactive; UPR XBP1 act: inactive; TMEM16A act: inactive; CHOP inhibitor: 84; UPR CHOP act: inactive; ANO1 block: inactive

How did CC(/C=N/NC(=O)c1cc(C(C)C)[nH]n1)=C\c1ccccc1 do in these assays?
Lipid droplet: inactive; UPR XBP1 act: inactive; TMEM16A act: inactive; CHOP inhibitor: inactive; UPR CHOP act: inactive; ANO1 block: inactive
